# Screens as filed in PubChem.
# Many of the other results were omitted from the sample, so hits are more common in it than they were.
# Myeloid diff 2 – induction of myeloid progenitor differentiation, primary screen, cell-based, flow cytometry, MLPCN library; ER-HoxA9 myeloid progenitors, lysozyme-GFP differentiation; calls only at 10 µM; hit rate 1% among 360,000; AID 624256, 2012;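 active = normalized GFP-positive differentiation at or above the plate's own cutoff, the solvent-only control mean plus 3 SD; inconclusive = no clear call, values can overlap the other calls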;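 note: cells exposed to compound for four days before flow analysis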
# ABCB6 inh MLPCN – ABCB6 transporter inhibitors, primary screen, K562-ABCB6 cells, flow cytometry, MLPCN library. ATP-binding cassette sub-family B member 6 (Homo sapiens), Q9NP58. K562-ABCB6 porphyrin accumulation, 1 h; hits give low values. fluorescence ratio to DMSO, % at 10 µM. hit rate 0.19% among 360,000;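 active = fluorescence ratio to DMSO below 75%, the collection mean minus 3 SD; inconclusive = too few cells collected in the well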;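 note: signal is porphyrin accumulated inside mitochondria; 100% equals median channel fluorescence of DMSO control wells; lower ratio means ABCB6 inhibition with less porphyrin fluorescence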
# Target sequence (Q9NP58 whole entry, looked up): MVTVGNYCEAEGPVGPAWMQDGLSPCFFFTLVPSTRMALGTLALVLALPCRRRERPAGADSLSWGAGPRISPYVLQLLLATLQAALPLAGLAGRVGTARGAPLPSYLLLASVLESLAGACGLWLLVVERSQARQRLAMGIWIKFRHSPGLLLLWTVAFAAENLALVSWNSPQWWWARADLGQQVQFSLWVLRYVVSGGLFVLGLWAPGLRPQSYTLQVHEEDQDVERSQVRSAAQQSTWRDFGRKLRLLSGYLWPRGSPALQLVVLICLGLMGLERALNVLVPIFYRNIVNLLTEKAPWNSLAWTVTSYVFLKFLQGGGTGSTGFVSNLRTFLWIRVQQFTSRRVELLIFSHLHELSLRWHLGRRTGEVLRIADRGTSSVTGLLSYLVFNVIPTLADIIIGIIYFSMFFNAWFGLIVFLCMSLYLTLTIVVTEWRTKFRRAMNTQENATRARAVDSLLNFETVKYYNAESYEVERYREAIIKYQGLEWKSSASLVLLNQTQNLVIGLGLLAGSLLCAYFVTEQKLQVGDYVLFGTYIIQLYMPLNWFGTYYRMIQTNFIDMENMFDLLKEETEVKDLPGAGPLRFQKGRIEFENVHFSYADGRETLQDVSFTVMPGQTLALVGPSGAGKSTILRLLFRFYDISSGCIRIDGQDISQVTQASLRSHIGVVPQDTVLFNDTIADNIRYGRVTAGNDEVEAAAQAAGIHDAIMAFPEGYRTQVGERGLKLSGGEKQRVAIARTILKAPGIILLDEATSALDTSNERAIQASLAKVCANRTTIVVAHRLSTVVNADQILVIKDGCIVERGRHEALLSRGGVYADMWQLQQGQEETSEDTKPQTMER
# Xi reactivation – activators of inactive X chromosome reactivation, primary screen, imaging, XiGFP fibroblasts, GFP high-content imaging, set 2; XiGFP mouse fibroblasts, % GFP-positive cells imaging, 3 d; cells co-treated with 5-aza-dC sensitizer; scaled so ellipticine positive control = 100%; activation, % at 7.58 µM; hit rate 0.055% among 360,000;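 active = mean normalized replicate activation at least 10% and every replicate at or above 10%; inconclusive = only one of the two criteria met; inactive = mean below 10% and not all replicates reach 10%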;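 note: 0% = median of on-plate neutral control wells and 100% = ellipticine 6 µM median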
#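 Material: SV40-immortalized XiGFP fibroblast cells, line 68-5-11 | Buffer or medium: DMEM containing 5-aza-dC | Dosing: One concentration, pinned | Times: 3 d treatment, 15 min room-temperature fixation | Controls: Ellipticine 6 µM positive control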
# * marks the source's active call; other numbers are inactive results; i = inactive; ? = inconclusive; / = no result given; + = active, no number.
SMILES,Myeloid diff 2,ABCB6 inh MLPCN,Xi reactivation
Cc1c(-n2cc(C(=O)c3cc(Br)ccc3O)cc(C#N)c2=O)c(=O)n(-c2ccccc2)n1C,i,88,/
C[C@H]1CN([C@@H](C)CO)C(=O)Cc2cc(NS(=O)(=O)c3cccs3)ccc2O[C@H]1CN(C)S(=O)(=O)c1ccccc1,/,/,0
O=C1S/C(=C\c2ccc(N3CCOCC3)o2)C(=O)N1Cc1ccc(F)cc1,i,325,/
O=C(C[C@H]1C[C@@H]2c3cc(NC(=O)C4CCOCC4)ccc3O[C@@H]2[C@@H](CO)O1)NCc1ccccc1F,/,/,0
NC(=O)c1ccc(N=Nc2c(-c3ccccc3)[nH]n(-c3ccccc3)c2=O)cc1,/,/,0
C[C@H](CO)N1C[C@H](C)[C@H](CN(C)C(=O)Nc2ccc(C(F)(F)F)cc2)Oc2ccc(NS(=O)(=O)c3ccc(Cl)cc3)cc2C1=O,/,/,2
Nc1ccc2c(c1)N1CCN=C1S2,i,94,/
CCOc1ccc(NC(=S)N(CCc2c(C)[nH]c3ccc(C)cc23)Cc2ccncc2)cc1,+,97,0
CO[C@H]1CN(C)C(=O)c2cc(NC(=O)Nc3ccccc3F)ccc2OC[C@H](C)N(C)C[C@@H]1C,/,/,-1
Cc1nn(-c2ccccc2)c(N)c1Sc1cccc([N+](=O)[O-])c1,i,93,0
CCn1c(SCC(=O)OCc2ccccc2)nnc1-c1ccco1,i,99,/
COC1=CC(=Cc2c(N)n3nc(CC(=O)N4CCCCC4)sc3nc2=O)C=C(OC)C1=O,+,157,0
CCOC(=O)C1C(c2ccccc2Cl)NC(=O)N(C)C1(O)C(F)(F)F (stereo not given),+,102,/
NC(=O)C1(N2CCCCC2)CCN(C(=O)c2cccs2)CC1,+,91,0
CC(C)NC(=O)N1[C@H](CO)[C@H]2c3ccccc3N(C(=O)Nc3ccc(Cl)cc3)C[C@H]21,/,/,0
COc1ccc(OC)c(C2=CC(=O)C[C@H](c3ccc(F)cc3)C2)c1,i,96,0
CCOc1ccc(N2C(=O)CNC2=S)cc1,i,97,0
COc1ccc(/C=C/c2ccc3ccccc3[n+]2C)cc1OC,+,287,/
COc1ccc(NC(=O)N2C[C@H](O)COC[C@H]3O[C@H](CC(=O)N4CCCCC4)CC[C@@H]32)cc1,/,/,0
CCOc1ccc(C2C(C#N)=C(N)SC(N)=C2C#N)cc1OCC,+,95,/
COc1cc2c(cc1N/C=C(\C#N)c1nc(-c3ccccc3)cs1)oc1ccccc12,+,131,0
CO[C@H]1CN(C)C(=O)c2ccc(NC(=O)Nc3ccccc3F)cc2OC[C@H](C)NC[C@@H]1C,/,/,0
O=[N+]([O-])c1cc(Cl)ccc1N1CCCC1,i,102,1
COc1ccc(NC(=O)Nc2ccc3c(c2)[C@@H]2C[C@@H](CC(=O)N4CCOCC4)O[C@@H](CO)[C@@H]2O3)cc1,/,/,0
COc1ccc(NC(=S)N(CCc2c(C)[nH]c3ccc(C)cc23)Cc2cccnc2)cc1,i,94,0
SMILES,Myeloid diff 2,ABCB6 inh MLPCN,Xi reactivation
CCCCNC(=O)CCc1nc2cccnc2n1Cc1ccc(OC)cc1,i,87,/
Cc1cccc(NC(=S)N(CCN(C)C)C(C)c2cccnc2)c1 (stereo not given),i,92,0
O=S(=O)(NCc1ccccc1)c1ccc(Cl)cc1,i,99,/
COCCCNc1c2c3c(cccc3[nH]c1=O)C(=O)c1ccccc1-2,+,128,7
O=C(O)c1ccc(N2C(=O)/C(=C/c3ccc(-c4ccc([N+](=O)[O-])cc4)o3)C=C2c2ccccc2)cc1,+,i,/
CN(C)CCNC(=O)/C(=C/c1ccc(-c2ccc(Cl)cc2Cl)o1)NC(=O)c1ccccc1,+,96,0
C[C@H](O)C#Cc1cnc2c(c1)C(=O)N([C@@H](C)CO)C[C@H](C)[C@H](CN(C)C(=O)Nc1ccc(C(F)(F)F)cc1)O2,/,/,-1
CCn1nc(C)cc1C(=O)N1CCCC(C(=O)c2ccccc2SC)C1 (stereo not given),+,86,0
CC(C)Sc1nnc(-c2c[nH]c3ccccc23)n1C,i,105,0
Cc1cc(O)c2c(c1O)C(=O)[C@]13C(=C2O)C(=O)[C@@H]2[C@@H](O)[C@H]1[C@@H]1[C@H](O)[C@H]3C(=O)C3=C(O)c4c(O)cc(C)c(O)c4C(=O)[C@]312,+,266,/
CCS(=O)(=O)N1CC(=O)N2[C@H](CO)[C@@H](c3ccc(-c4ccccc4C)cc3)[C@@H]2C1,/,/,1
CCO/C=C1/C(=O)N(c2ccccc2OC)C(=O)c2ccccc21,i,101,0
O=C(Nc1ccc([N+](=O)[O-])cc1)c1ccccc1F,i,99,0
Cc1nc(SCC(=O)N(C)C2CCS(=O)(=O)C2)c2ccccc2n1 (stereo not given),i,99,0
CN1CCN(C(=O)C[C@@H]2C=C[C@@H](NC(=O)Nc3ccccc3F)[C@@H](CO)O2)CC1,/,/,1
O=S(=O)(c1ccc(S(=O)(=O)N2CCCC2)cc1)N1CCCCCC1,i,98,/
CCOC(=O)c1ccc(S(=O)(=O)N2CCC(C(=O)O)CC2)cc1,+,104,/
Cc1c(C(=O)NCc2ccc(C(C)C)cc2)sc(=O)n1Cc1ccc(S(=O)(=O)N(C)C)cc1,+,97,0
O=C(c1ccc(F)cc1)N1CC2(C1)[C@H](c1ccccc1)[C@H](CO)N2Cc1ccccn1,/,/,0
CCCn1c(=O)c(C(=O)NC(C)c2ccccc2)c(O)c2ccccc21 (stereo not given),i,101,0
C[C@H]1CN([C@@H](C)CO)C(=O)Cc2cc(NS(=O)(=O)c3ccccc3)ccc2O[C@H]1CN(C)S(=O)(=O)c1cn(C)cn1,/,/,0
O=S(=O)(Nc1cc2nc3ccccc3nc2n1Cc1ccccc1)c1ccc(Cl)cc1,+,141,78*
COc1ccc(Oc2c(OC)cc(NCc3ccc(CN)cc3)c3ncccc23)cc1,+,117,0
CCc1ccc2c(c1)cc(CN(C(=S)Nc1ccccc1)C1CC1)c1nnnn12,i,98,/
Cc1ccc(O)c(C(=O)c2cnc3c(c2)COc2ccccc2-3)c1,+,93,/
SMILES,Myeloid diff 2,ABCB6 inh MLPCN,Xi reactivation
O=C(Nc1ccc(F)cc1)c1cccnc1N1CCCCC1,i,103,/
O=C(NCc1ccccc1)c1n[nH]nc1-c1ccccc1O,+,112,/
COc1ccc(NS(=O)(=O)c2cc([N+](=O)[O-])ccc2N/N=C/c2c(C)[nH]c3ccccc23)cc1,+,848,1
COCC(=O)Nc1ccc2c(c1)[C@@H]1C[C@@H](CC(=O)N3CCc4ccccc4C3)O[C@@H](CO)[C@@H]1O2,/,/,0
CC1CCN(S(=O)(=O)c2ccc(N/N=C(/C#N)C(N)=O)cc2)CC1,i,99,/
CC(C)CCNC(=O)CN(C(=O)Cn1nnc(-c2ccccc2F)n1)c1cccc2c1CCCC2,i,100,/
CCCN1[C@@H]2c3cccc(=O)n3C[C@@H]2[C@@H](CO)[C@@H]1C(=O)N[C@H](C)c1ccccc1,/,/,1
CCOc1ccc(CN(C)CC(=O)Nc2ccc([N+](=O)[O-])cc2Cl)cc1,+,92,0
CN1C[C@@H]2[C@@H]3C(=O)N(C)C(=O)[C@@H]3[C@](Cc3ccccc3)(C1=O)N2C(=O)c1ccccc1,+,96,0
